The results in this text go back to ChEMBL document CHEMBL4052759, “Discovery of DS79182026: A potent orally active hepcidin production inhibitor” (Bioorg Med Chem Lett, 2017).

For series [1], the target named is RAC-alpha serine/threonine-protein kinase (Homo sapiens) (UniProt P31749). Kind of series: Inhibition of AKT1 (unknown origin) at 0.49 uM relative to control.
In series [2] the target is Fibroblast growth factor receptor 1 (Homo sapiens) (UniProt P11362). Kind of series: Inhibition of FGFR1 (unknown origin) at 0.49 uM relative to control.
Series [3] has as its target Tyrosine-protein kinase Fgr (Homo sapiens) (UniProt P09769). In words: Inhibition of FGR (unknown origin) at 0.49 uM relative to control.
For series [4], the target named is Tyrosine-protein kinase JAK3 (Homo sapiens) (UniProt P52333). Kind of series: Inhibition of JAK3 (unknown origin) at 0.49 uM relative to control.
The target in series [5] is Leukocyte tyrosine kinase receptor (Homo sapiens) (UniProt P29376). In words: Inhibition of LTK (unknown origin) at 0.49 uM relative to control.
Series [6] deals with PAS domain-containing serine/threonine-protein kinase (Homo sapiens) (UniProt Q96RG2). Kind of series: Inhibition of PASK (unknown origin) at 0.49 uM relative to control.
Series [7] deals with Phosphorylase b kinase gamma catalytic chain, skeletal muscle/heart isoform (Homo sapiens) (UniProt Q16816). Kind of series: Inhibition of PhKg1 (unknown origin) at 0.49 uM relative to control.
In series [8] the test system is Tyrosine-protein kinase ABL1 (Homo sapiens), P00519 [Q252H]. Kind of series: Inhibition of Abl Q252H mutant (unknown origin) at 0.49 uM relative to control.
Series [9] concerns Platelet-derived growth factor receptor alpha (Homo sapiens), P16234 [D842V]. In words: Inhibition of PDGFRA D842V mutant (unknown origin) at 0.49 uM relative to control.
Series [10] concerns the target Tyrosine-protein kinase Yes (Homo sapiens) (UniProt P07947). Kind of series: Inhibition of Yes (unknown origin) at 0.49 uM relative to control.
Series [11] addresses Testis-specific serine/threonine-protein kinase 1 (Homo sapiens) (UniProt Q9BXA7). In words: Inhibition of TSSK1 (unknown origin) at 0.45 uM relative to control.
Series [12] addresses Cyclin-dependent kinase 5/CDK5 activator 1 (Homo sapiens) (UniProt Q00535+Q15078). In words: Inhibition of CDK5/p25 (unknown origin) at 0.45 uM relative to control. It counts as protein-complex assay.
Series [13] deals with Ephrin type-A receptor 1 (Homo sapiens) (UniProt P21709). Kind of series: Inhibition of EPHA1 (unknown origin) at 0.45 uM relative to control.
In series [14] the target is Ribosomal protein S6 kinase alpha-6 (Homo sapiens) (UniProt Q9UK32). Kind of series: Inhibition of RSK4 (unknown origin) at 0.45 uM relative to control.
Series [15] concerns the target Insulin-like growth factor 1 receptor (Homo sapiens) (UniProt P08069). Kind of series: Inhibition of IGF1R (unknown origin) at 0.45 uM relative to control.
For series [16], the target named is Tyrosine-protein kinase Lyn (Homo sapiens) (UniProt P07948). Kind of series: Inhibition of LYN (unknown origin) at 0.45 uM relative to control.
Series [17] addresses Tyrosine-protein kinase Mer (Homo sapiens) (UniProt Q12866). In words: Inhibition of Mer (unknown origin) at 0.45 uM relative to control.
The target in series [18] is MAP kinase-activated protein kinase 2 (Homo sapiens) (UniProt P49137). In words: Inhibition of MAPKAPK2 (unknown origin) at 0.45 uM relative to control.
Series [19] addresses MAP/microtubule affinity-regulating kinase 4 (Homo sapiens) (UniProt Q96L34). In words: Inhibition of MARK4 (unknown origin) at 0.45 uM relative to control.
Series [20] has as its target MAP kinase-interacting serine/threonine-protein kinase 1 (Homo sapiens) (UniProt Q9BUB5). In words: Inhibition of MNK1 (unknown origin) at 0.45 uM relative to control.
The target in series [21] is MAP kinase-interacting serine/threonine-protein kinase 2 (Homo sapiens) (UniProt Q9HBH9). Kind of series: Inhibition of MNK2 (unknown origin) at 0.45 uM relative to control.
The subject of series [22] is Tyrosine-protein kinase ABL1 (Homo sapiens), P00519 [Q252H]. In words: Inhibition of Abl Q252H mutant (unknown origin) at 0.45 uM relative to control.
In series [23] the target is Tyrosine-protein kinase Blk (Homo sapiens) (UniProt P51451). Kind of series: Inhibition of BLK (unknown origin) at 0.45 uM relative to control.
In series [24] the test system is Proto-oncogene tyrosine-protein kinase receptor Ret (Homo sapiens), P07949 [M918T]. In words: Inhibition of RET M918T mutant (unknown origin) at 0.45 uM relative to control.
For series [25], the target named is Interleukin-1 receptor-associated kinase 1 (Homo sapiens) (UniProt P51617). In words: Inhibition of IRAK1 (unknown origin) at 0.45 uM relative to control.
In series [26] the target is T1, Interleukin-1 receptor-associated kinase 4 (Homo sapiens) (UniProt Q9NWZ3).
T1 sequence (whole entry): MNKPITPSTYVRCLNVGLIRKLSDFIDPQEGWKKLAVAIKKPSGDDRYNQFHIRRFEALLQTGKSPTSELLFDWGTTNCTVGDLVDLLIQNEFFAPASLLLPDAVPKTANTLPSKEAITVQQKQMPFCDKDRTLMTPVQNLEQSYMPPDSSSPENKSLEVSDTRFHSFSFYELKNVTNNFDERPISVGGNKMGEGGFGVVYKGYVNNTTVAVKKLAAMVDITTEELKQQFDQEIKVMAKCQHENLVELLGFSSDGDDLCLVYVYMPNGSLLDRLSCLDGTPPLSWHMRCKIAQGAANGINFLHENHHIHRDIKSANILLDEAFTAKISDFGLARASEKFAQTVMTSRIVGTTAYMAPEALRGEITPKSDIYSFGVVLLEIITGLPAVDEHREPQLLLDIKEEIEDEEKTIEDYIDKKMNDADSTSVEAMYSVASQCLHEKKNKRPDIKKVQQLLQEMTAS
Kind of series: Inhibition of IRAK4 (unknown origin) at 0.45 uM relative to control.

A short description of series [27]: Clearance in C57BL/6J mouse at 30 mg/kg, iv by LC-MS/MS analysis. It counts as ADME, organism-based. The settings on record: in vivo. The procedure, abridged: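 C57BL/6J mice got a single 30 mg/kg intravenous dose as a solution in 92 mM SBE7-β-CyD. The value is the average of two animals.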
A further series is filed under the species Homo sapiens. In words: Inhibition of PKA (unknown origin) at 0.078 uM relative to control.
The target of series [28] is Mitogen-activated protein kinase kinase kinase kinase 4 (Homo sapiens) (UniProt O95819). Kind of series: Inhibition of HGK (unknown origin) at 0.078 uM relative to control.
Series [29] concerns the target Insulin-like growth factor 1 receptor (Homo sapiens) (UniProt P08069). In words: Inhibition of IGF1R (unknown origin) at 0.078 uM relative to control.

Chain of Insulin-like growth factor 1 receptor (Homo sapiens) (P08069 31-736 limits assumed): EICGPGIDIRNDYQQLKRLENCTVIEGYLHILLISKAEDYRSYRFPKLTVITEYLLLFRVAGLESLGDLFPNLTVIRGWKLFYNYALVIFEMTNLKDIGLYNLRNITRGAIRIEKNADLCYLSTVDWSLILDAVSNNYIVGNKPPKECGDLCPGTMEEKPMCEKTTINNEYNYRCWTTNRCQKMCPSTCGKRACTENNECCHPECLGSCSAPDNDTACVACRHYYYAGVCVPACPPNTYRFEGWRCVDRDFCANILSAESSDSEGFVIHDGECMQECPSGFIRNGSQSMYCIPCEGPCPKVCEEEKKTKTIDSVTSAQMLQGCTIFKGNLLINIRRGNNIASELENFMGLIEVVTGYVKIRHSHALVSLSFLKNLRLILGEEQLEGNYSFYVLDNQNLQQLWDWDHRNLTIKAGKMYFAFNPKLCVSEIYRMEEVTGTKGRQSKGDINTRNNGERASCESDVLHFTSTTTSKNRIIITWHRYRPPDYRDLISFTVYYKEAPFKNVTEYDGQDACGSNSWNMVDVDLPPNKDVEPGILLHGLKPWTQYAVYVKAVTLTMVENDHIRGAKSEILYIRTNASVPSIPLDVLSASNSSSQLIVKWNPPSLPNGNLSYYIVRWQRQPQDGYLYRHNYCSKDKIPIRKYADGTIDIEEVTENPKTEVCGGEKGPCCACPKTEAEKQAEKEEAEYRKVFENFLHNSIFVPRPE
Chain of Insulin-like growth factor 1 receptor (Homo sapiens) (P08069 741-1367 limits assumed): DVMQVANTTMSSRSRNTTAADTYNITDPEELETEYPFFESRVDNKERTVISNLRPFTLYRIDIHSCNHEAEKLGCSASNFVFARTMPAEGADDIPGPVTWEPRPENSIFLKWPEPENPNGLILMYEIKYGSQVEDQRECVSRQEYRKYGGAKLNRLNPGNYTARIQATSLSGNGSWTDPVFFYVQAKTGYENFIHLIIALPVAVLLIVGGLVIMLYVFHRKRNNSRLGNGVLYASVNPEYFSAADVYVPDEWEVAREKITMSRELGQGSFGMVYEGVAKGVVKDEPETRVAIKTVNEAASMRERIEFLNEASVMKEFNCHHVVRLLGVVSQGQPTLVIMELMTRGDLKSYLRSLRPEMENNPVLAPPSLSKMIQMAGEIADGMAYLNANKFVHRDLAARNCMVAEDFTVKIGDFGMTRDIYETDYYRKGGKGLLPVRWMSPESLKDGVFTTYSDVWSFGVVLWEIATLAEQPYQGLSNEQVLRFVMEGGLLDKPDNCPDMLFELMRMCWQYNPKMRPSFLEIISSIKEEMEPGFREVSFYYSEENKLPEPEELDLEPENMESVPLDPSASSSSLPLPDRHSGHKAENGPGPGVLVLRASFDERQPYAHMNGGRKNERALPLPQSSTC
Chain of Tyrosine-protein kinase Lyn (Homo sapiens) (P07948 2-512 limits assumed): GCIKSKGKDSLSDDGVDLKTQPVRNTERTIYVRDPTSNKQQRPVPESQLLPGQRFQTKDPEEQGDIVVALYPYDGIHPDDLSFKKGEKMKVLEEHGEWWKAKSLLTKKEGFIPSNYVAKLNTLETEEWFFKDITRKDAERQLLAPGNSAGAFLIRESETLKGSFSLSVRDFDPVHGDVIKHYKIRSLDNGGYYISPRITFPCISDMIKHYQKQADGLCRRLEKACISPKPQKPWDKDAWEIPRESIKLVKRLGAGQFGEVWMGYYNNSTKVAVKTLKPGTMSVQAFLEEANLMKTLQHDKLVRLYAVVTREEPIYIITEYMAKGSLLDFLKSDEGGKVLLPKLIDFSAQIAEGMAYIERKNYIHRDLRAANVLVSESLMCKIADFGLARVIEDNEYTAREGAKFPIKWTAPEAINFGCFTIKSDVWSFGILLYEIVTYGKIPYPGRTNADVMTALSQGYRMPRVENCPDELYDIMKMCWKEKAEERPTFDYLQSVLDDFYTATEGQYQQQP
Chain of Proto-oncogene tyrosine-protein kinase receptor Ret (Homo sapiens), P07949 [M918T] (P07949 whole entry M918T): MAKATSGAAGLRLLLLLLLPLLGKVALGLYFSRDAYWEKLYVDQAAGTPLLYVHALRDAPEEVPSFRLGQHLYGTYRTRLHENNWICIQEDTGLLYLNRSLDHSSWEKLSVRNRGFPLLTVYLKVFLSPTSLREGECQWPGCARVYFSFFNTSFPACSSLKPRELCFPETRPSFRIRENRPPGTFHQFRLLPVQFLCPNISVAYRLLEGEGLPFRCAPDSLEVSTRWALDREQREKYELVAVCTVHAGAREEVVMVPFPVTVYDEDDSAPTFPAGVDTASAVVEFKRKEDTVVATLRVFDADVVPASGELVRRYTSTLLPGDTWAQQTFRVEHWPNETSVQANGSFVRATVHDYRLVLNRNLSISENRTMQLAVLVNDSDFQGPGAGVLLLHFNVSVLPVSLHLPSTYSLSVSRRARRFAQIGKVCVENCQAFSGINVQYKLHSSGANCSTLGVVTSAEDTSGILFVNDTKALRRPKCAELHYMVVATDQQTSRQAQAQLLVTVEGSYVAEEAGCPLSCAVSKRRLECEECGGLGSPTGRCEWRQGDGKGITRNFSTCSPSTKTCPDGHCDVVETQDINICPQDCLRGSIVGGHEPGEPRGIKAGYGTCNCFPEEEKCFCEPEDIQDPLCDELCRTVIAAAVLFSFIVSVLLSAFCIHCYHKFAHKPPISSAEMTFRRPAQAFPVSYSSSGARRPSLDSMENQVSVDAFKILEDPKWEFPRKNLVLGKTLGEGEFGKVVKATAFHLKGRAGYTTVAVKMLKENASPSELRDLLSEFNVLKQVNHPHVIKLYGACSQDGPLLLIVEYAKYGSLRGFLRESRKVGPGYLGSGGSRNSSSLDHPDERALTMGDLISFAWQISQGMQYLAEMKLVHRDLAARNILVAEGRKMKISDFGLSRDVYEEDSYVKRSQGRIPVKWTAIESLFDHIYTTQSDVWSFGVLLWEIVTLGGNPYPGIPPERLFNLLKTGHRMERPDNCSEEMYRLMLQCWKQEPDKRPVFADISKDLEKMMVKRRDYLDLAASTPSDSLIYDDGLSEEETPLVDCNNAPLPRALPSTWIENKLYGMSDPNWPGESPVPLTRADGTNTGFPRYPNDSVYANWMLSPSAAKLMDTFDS
Chain of Tyrosine-protein kinase JAK3 (Homo sapiens) (P52333 whole entry): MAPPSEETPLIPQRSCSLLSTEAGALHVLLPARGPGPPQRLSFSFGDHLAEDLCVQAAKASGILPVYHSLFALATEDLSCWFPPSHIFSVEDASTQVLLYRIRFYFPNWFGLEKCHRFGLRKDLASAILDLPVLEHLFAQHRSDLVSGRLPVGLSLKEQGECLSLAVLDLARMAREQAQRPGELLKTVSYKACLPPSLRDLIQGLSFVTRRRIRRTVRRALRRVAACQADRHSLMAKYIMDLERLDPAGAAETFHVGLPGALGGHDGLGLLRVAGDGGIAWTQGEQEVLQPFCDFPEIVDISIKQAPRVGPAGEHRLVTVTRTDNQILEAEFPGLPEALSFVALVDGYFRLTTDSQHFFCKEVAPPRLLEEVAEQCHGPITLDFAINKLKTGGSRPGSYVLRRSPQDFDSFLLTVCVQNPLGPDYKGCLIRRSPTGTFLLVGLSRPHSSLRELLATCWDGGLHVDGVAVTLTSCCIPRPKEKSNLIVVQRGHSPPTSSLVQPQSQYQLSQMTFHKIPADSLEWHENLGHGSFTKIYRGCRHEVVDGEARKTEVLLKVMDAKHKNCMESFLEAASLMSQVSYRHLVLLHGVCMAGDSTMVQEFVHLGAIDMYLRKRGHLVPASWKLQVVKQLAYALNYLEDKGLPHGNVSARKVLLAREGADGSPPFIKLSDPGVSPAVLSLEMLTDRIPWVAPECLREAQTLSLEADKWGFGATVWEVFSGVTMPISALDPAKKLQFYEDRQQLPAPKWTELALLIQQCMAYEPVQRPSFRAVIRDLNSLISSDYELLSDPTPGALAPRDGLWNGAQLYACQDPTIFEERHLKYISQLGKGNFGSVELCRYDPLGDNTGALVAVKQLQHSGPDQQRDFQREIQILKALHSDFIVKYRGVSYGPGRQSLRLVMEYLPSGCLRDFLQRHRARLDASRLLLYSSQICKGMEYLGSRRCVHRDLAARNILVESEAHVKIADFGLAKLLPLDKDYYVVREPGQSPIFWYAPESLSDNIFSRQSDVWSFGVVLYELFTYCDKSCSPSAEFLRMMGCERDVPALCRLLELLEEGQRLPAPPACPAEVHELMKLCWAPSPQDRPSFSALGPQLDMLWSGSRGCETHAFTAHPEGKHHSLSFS
Chain of Ephrin type-A receptor 1 (Homo sapiens) (P21709 whole entry): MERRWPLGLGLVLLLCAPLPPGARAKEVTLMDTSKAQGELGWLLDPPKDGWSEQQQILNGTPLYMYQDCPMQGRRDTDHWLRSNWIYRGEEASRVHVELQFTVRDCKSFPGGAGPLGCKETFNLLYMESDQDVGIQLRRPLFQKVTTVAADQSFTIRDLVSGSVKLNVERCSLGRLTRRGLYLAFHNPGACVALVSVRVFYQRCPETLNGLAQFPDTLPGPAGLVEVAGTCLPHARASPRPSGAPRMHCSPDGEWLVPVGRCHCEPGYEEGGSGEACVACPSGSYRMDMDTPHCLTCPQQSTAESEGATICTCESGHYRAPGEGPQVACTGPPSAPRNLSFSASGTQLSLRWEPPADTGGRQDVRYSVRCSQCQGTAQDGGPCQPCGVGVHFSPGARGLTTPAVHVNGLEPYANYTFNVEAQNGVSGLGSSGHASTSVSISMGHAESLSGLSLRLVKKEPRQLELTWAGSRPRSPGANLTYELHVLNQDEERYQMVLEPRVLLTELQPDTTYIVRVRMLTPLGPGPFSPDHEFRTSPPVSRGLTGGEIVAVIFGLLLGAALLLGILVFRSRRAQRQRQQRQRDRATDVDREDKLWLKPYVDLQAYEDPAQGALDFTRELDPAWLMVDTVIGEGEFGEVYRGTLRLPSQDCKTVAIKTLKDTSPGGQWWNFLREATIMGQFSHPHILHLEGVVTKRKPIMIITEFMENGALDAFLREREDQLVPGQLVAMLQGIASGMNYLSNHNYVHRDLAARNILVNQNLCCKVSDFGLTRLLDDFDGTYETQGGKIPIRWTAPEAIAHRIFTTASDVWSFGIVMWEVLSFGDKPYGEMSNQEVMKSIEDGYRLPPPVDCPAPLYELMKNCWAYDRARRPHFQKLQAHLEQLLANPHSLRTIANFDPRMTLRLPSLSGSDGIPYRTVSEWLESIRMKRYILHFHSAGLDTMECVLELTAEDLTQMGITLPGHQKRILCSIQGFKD

Regarding `Cc1[nH]nc(C2CC2)c1-c1ccc2c(NC(=O)C3CC3)noc2c1`, the inhibition in series [1] was 2.3%; in series [2] it was 0.7%; in series [3], -4%; in series [4], -7.3%; in series [5] it was -3.3%; in series [6] it was 1.3%. Further, the inhibition was 2.3% in [7], 30.3% in [8], 31.7% in series [9] and -8% in [10].
For `Cc1n[nH]c(C)c1-c1ccc2c(NC(=O)c3ccc(N4CCN(C)CC4)cc3)n[nH]c2c1`, the inhibition in series [11] is -1%; in [12], 0.3%; in series [13] it was 21%; in series [14] it was 50.7%; in [15] it was 3%; in [16], 32.3%. The inhibition in [17] was 0.7%; in [18], 0.3%; in series [19], 37%; in series [20], 6.7%; in series [21] it was -1%; in series [22], 72%. Also, the inhibition was 20% in series [23], 57.7% in series [24], 4.3% in series [25] and 11% in [26].
Turning to `COC(=O)Nc1noc2cc(-c3c(-c4ccccn4)n[nH]c3C)ccc12`, the clearance in series [27] was determined as 14.5 mL/min/kg. For the same molecule, the inhibition was -2.3% in the series filed under Homo sapiens, 40.7% in [28] and 2.3% in [29].
